The values that follow come from ChEMBL document CHEMBL4251654, “Structure-based design of human immuno- and constitutive proteasomes inhibitors” (Eur J Med Chem, 2018).

By inhibition is commonly meant the relative decrease from the control value, in per cent. For orientation: pIC50 means the negative decadic logarithm of the IC50, by convention in mol/L. Lower therefore signals a high IC50.

Molecules are shown by their SMILES. pIC50: −log10 of the molar value. Calls of active or inactive are those of the source. No cut-off for these calls is given here. Where only a bound is given, the exact number is not on record here.

Sequence of Proteasome Macropain subunit (Homo sapiens) (P49721 whole entry): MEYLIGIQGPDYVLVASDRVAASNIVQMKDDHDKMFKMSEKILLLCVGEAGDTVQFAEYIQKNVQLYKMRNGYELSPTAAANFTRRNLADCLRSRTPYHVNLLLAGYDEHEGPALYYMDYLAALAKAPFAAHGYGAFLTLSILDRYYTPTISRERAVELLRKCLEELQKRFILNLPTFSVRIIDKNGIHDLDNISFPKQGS

The first assay has as its target T1, Proteasome subunit beta type-8 (Homo sapiens) (UniProt P28062).
T1 sequence (whole entry): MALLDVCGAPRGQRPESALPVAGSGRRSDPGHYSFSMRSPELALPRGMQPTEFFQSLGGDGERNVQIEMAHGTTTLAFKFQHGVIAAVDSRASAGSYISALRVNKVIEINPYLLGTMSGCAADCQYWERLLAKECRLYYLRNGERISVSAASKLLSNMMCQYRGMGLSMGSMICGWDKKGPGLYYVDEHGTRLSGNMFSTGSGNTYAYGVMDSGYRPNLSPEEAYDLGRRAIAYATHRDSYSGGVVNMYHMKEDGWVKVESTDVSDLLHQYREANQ
Kind of assay: Inhibition of human 20S immunoproteasome beta-5 at 50 uM using Suc-LLVY-AMC as substrate incubated for 15 mins measured for 45 mins by fluorescence assay relative to control. In outline:
(§1)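 Human 20S cCP or iCP (0.3 nM) was exposed to compound (0.001-50 μM) for 15 min in pH 8 buffer of 20 mM Tris-HCl, 10% glycerol, 0.01% SDS, 2% DMSO. Suc-LLVY-AMC at 20 μM followed. Fluorescence (ex 360/em 460 nm) was read 45 min at 37 °C versus untreated enzyme.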
`C[C@H](NC(=O)[C@H](Cc1ccc(OCc2ccccc2)cc1)NC(=O)OC(C)(C)C)C(=O)N[C@@H](C[C@]1(O)C(=O)Nc2ccccc21)C(=O)NCc1ccc(-c2ccccc2)cc1` yielded an inhibition above 85%.
The same measure, in the same setting: with `CC(C)c1ccc(CNC(=O)[C@H](C[C@]2(O)C(=O)Nc3ccccc32)NC(=O)[C@H](C)NC(=O)[C@H](Cc2ccc(OCc3ccccc3)cc2)NC(=O)OC(C)(C)C)cc1` the figure was above 85%.

The next assay concerns the target T2, Proteasome Macropain subunit MB1 (Homo sapiens, UniProt P28074).
T2 sequence (P28074 whole entry): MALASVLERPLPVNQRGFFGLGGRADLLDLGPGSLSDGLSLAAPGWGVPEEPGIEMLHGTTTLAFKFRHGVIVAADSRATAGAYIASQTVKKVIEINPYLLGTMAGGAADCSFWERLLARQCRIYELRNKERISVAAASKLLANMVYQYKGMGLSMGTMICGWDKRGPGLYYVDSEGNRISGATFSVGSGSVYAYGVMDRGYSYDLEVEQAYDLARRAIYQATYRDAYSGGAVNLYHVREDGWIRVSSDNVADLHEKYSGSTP
Kind of assay: Inhibition of human 20S constitutive proteasome beta-5 using Suc-LLVY-AMC as substrate incubated for 15 mins measured for 45 mins by fluorescence assay. The gist of the method: as §1
The compound `C[C@H](NC(=O)[C@H](Cc1ccc(OCc2ccccc2)cc1)NC(=O)OC(C)(C)C)C(=O)N[C@@H](C[C@]1(O)C(=O)Nc2ccccc21)C(=O)NCc1ccc(-c2ccccc2)cc1` showed a pIC50 of 4.54.
The same measure, in the same setting: with `CC(C)c1ccc(CNC(=O)[C@H](C[C@]2(O)C(=O)Nc3ccccc32)NC(=O)[C@H](C)NC(=O)[C@H](Cc2ccc(OCc3ccccc3)cc2)NC(=O)OC(C)(C)C)cc1` the figure was 5.00.

A further assay concerns the target T3, Proteasome subunit beta type-10 (Homo sapiens) (UniProt P40306).
T3 sequence (whole entry): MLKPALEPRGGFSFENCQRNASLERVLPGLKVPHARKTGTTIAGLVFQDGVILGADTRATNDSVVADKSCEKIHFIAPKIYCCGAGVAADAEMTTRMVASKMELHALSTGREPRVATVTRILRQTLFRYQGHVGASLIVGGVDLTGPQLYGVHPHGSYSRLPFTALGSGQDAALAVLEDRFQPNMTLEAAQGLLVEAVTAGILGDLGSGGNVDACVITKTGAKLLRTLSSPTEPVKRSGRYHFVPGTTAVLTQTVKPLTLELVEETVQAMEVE
Kind of assay: Activation of human 20S immunoproteasome beta-2 at 50 uM using BocLRR-AMC as substrate incubated for 15 mins measured for 45 mins by fluorescence assay relative to control. The gist of the method:
(§2)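 Purified human 20S proteasome (cCP or iCP), 0.3 nM, preincubated 15 min with compound (0.001-50 μM) in pH 8 buffer of 20 mM Tris-HCl, 10% glycerol, 0.005% Triton X-100, 2% DMSO. Then Boc-LRR-AMC at 50 μM was added. AMC fluorescence (ex 360/em 460 nm) was followed 45 min at 37 °C. Activity is relative to an untreated control.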
In the case of `C[C@H](NC(=O)[C@H](Cc1ccc(OCc2ccccc2)cc1)NC(=O)OC(C)(C)C)C(=O)N[C@@H](C[C@]1(O)C(=O)Nc2ccccc21)C(=O)NCc1ccc(-c2ccccc2)cc1`, the fold change (FC) is 1.5.
As to `CC(C)c1ccc(CNC(=O)[C@H](C[C@]2(O)C(=O)Nc3ccccc32)NC(=O)[C@H](C)NC(=O)[C@H](Cc2ccc(OCc3ccccc3)cc2)NC(=O)OC(C)(C)C)cc1`, the fold change (FC) is 1.3.

The next assay addresses T4, Proteasome subunit beta type-8 (Homo sapiens, UniProt P28062).
T4 sequence (P28062 whole entry): T1 sequence (whole entry)
The experiment in a line: Inhibition of human 20S immunoproteasome beta-5 using Suc-LLVY-AMC as substrate incubated for 15 mins measured for 45 mins by fluorescence assay. The gist of the method: as §1
`C[C@H](NC(=O)[C@H](Cc1ccc(OCc2ccccc2)cc1)NC(=O)OC(C)(C)C)C(=O)N[C@@H](C[C@]1(O)C(=O)Nc2ccccc21)C(=O)NCc1ccc(-c2ccccc2)cc1` had a pIC50 of 4.71.
`CC(C)c1ccc(CNC(=O)[C@H](C[C@]2(O)C(=O)Nc3ccccc32)NC(=O)[C@H](C)NC(=O)[C@H](Cc2ccc(OCc3ccccc3)cc2)NC(=O)OC(C)(C)C)cc1` had a pIC50 of 4.77.

A further assay addresses T5, Proteasome subunit beta type-9 (Homo sapiens, UniProt P28065).
T5 sequence (P28065 whole entry): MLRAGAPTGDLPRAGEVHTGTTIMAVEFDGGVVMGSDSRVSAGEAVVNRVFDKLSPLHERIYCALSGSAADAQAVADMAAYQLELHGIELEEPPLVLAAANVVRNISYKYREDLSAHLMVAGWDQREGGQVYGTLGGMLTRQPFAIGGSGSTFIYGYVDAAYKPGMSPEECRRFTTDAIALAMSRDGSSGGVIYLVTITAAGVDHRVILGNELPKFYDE
The experiment in a line: Inhibition of human 20S immunoproteasome beta-1 using Ac-PAL-AMC as substrate incubated for 15 mins measured for 45 mins by fluorescence assay. In outline: (§3)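 Human 20S immunoproteasome (0.3 nM) was given 15 min with compound (0.001-50 μM) in pH 8 buffer of 20 mM Tris-HCl, 10% glycerol, 0.01% SDS, 2% DMSO. Ac-PAL-AMC at 50 μM was the substrate. Fluorescence (ex 360/em 460 nm) was followed 45 min at 37 °C relative to control.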
The compound `C[C@H](NC(=O)[C@H](Cc1ccc(OCc2ccccc2)cc1)NC(=O)OC(C)(C)C)C(=O)N[C@@H](C[C@]1(O)C(=O)Nc2ccccc21)C(=O)NCc1ccc(-c2ccccc2)cc1` gave a negative logarithm of the IC50 (pIC50) of 4.89.

The next assay concerns the target T6, Proteasome Macropain subunit MB1 (Homo sapiens) (UniProt P28074).
T6 sequence (whole entry): T2 sequence (P28074 whole entry)
Kind of assay: Inhibition of human 20S constitutive proteasome beta-5 at 50 uM using Suc-LLVY-AMC as substrate incubated for 15 mins measured for 45 mins by fluorescence assay relative to control. The gist of the method:
as §1
As to `C[C@H](NC(=O)[C@H](Cc1ccc(OCc2ccccc2)cc1)NC(=O)OC(C)(C)C)C(=O)N[C@@H](C[C@]1(O)C(=O)Nc2ccccc21)C(=O)NCc1ccc(-c2ccccc2)cc1`, the inhibition is above 85%.
Take `CC(C)c1ccc(CNC(=O)[C@H](C[C@]2(O)C(=O)Nc3ccccc32)NC(=O)[C@H](C)NC(=O)[C@H](Cc2ccc(OCc3ccccc3)cc2)NC(=O)OC(C)(C)C)cc1`: the inhibition was above 85%.

The next assay concerns the target T7, Proteasome subunit beta type-9 (Homo sapiens) (UniProt P28065).
T7 sequence (whole entry): T5 sequence (P28065 whole entry)
Kind of assay: Inhibition of human 20S immunoproteasome beta-1 at 50 uM using Ac-PAL-AMC as substrate incubated for 15 mins measured for 45 mins by fluorescence assay relative to control. In outline: as §3
Take `C[C@H](NC(=O)[C@H](Cc1ccc(OCc2ccccc2)cc1)NC(=O)OC(C)(C)C)C(=O)N[C@@H](C[C@]1(O)C(=O)Nc2ccccc21)C(=O)NCc1ccc(-c2ccccc2)cc1`: the inhibition was above 85%.
Still for that read-out and setting: with `CC(C)c1ccc(CNC(=O)[C@H](C[C@]2(O)C(=O)Nc3ccccc32)NC(=O)[C@H](C)NC(=O)[C@H](Cc2ccc(OCc3ccccc3)cc2)NC(=O)OC(C)(C)C)cc1` the figure was above 85%.

For the next assay, the target named is Proteasome Macropain subunit (Homo sapiens) (UniProt P49721). Kind of assay: Inhibition of human 20S constitutive proteasome beta-2 at 50 uM using BocLRR-AMC as substrate incubated for 15 mins measured for 45 mins by fluorescence assay relative to control. The gist of the method:
as §2
For `C[C@H](NC(=O)[C@H](Cc1ccc(OCc2ccccc2)cc1)NC(=O)OC(C)(C)C)C(=O)N[C@@H](C[C@]1(O)C(=O)Nc2ccccc21)C(=O)NCc1ccc(-c2ccccc2)cc1`, the inhibition result was “inactive”.
On the same count and under the same terms, the value for `CC(C)c1ccc(CNC(=O)[C@H](C[C@]2(O)C(=O)Nc3ccccc32)NC(=O)[C@H](C)NC(=O)[C@H](Cc2ccc(OCc3ccccc3)cc2)NC(=O)OC(C)(C)C)cc1` was “inactive”.

Another assay has as its target T8, Proteasome component C5 (Homo sapiens) (UniProt P20618).
T8 sequence (whole entry): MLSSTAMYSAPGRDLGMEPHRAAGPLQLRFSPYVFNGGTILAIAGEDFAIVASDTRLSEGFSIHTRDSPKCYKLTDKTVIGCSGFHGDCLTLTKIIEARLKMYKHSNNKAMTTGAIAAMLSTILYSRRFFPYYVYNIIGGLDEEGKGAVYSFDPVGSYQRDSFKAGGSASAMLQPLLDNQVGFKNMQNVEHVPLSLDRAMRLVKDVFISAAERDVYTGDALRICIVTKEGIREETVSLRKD
The experiment in a line: Inhibition of human 20S constitutive proteasome beta-1 at 50 uM using Z-LLE-betaNA as substrate incubated for 15 mins measured for 45 mins by fluorescence assay relative to control. In outline: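 Human 20S constitutive proteasome, 0.3 nM, was preincubated 15 min with compound (0.001-50 μM) in pH 8 Tris-HCl 20 mM, 10% glycerol, 0.01% SDS, 2% DMSO. Z-LLE-βNA at 50 μM was added. βNA fluorescence (ex 340/em 404 nm) was monitored 45 min at 37 °C against an untreated control.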
`C[C@H](NC(=O)[C@H](Cc1ccc(OCc2ccccc2)cc1)NC(=O)OC(C)(C)C)C(=O)N[C@@H](C[C@]1(O)C(=O)Nc2ccccc21)C(=O)NCc1ccc(-c2ccccc2)cc1`: the inhibition is above 85%.
Still for that read-out and setting: the value for `CC(C)c1ccc(CNC(=O)[C@H](C[C@]2(O)C(=O)Nc3ccccc32)NC(=O)[C@H](C)NC(=O)[C@H](Cc2ccc(OCc3ccccc3)cc2)NC(=O)OC(C)(C)C)cc1` was 37%.
